pIC50: −log10 of the molar value.
Tests used:
Prostaglandin E synthase = Prostaglandin E synthase (Homo sapiens, UniProt O14684); assay: Inhibitory concentration against human prostaglandin E2 synthase (mPGES-1)
Procedure, shortened: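 Microsomes from CHO cells expressing recombinant human mPGES-1, 5–10 lg protein/mL, preincubated with inhibitor 15 min. Reaction started with 1 µM PGH₂ and run 0.5 min, then stopped with 0.1 N HCl plus stannous chloride. PGE₂ measured by EIA. IC₅₀ from eight-point titrations.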

Thromboxane-A synthase = target: T1, Thromboxane-A synthase (Homo sapiens, UniProt P24557); assay: In vitro inhibition against human Thromboxane synthase
T1 sequence (P24557 whole entry): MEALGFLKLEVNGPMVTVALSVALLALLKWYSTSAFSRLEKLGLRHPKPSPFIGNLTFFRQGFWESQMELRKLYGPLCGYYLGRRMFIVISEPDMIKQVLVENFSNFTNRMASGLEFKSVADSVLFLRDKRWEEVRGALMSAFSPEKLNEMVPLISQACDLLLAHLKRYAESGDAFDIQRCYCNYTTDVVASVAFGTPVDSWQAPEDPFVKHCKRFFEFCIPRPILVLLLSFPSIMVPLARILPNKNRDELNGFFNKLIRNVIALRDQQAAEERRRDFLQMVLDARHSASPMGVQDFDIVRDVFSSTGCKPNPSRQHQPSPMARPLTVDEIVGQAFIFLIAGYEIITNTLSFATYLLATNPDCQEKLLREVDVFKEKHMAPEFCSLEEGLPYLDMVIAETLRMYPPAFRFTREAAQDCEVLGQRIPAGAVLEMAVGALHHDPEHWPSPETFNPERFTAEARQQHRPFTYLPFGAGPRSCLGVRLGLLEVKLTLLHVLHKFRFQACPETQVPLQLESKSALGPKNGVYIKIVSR

[1] = target: T2, Arachidonate 5-lipoxygenase-activating protein (Homo sapiens, UniProt P20292); assay: In vitro binding affinity against FLAP (5-Lipoxygenase activation protein)
T2 sequence (P20292 whole entry): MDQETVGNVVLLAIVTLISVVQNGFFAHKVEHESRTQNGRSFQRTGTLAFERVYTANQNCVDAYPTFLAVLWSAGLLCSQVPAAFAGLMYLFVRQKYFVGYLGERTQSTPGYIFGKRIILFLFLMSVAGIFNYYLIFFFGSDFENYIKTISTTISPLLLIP

Chain of Prostaglandin E synthase (O14684 whole entry, looked up): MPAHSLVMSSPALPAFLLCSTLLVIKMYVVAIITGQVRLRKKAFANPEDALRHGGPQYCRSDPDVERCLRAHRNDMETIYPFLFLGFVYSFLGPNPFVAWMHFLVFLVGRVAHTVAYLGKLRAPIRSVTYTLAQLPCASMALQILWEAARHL

Row | pIC50 (Prostaglandin E synthase) | pIC50 (Thromboxane-A synthase) | pIC50 [1] | SMILES
1 | 8.30 |  |  | COc1ccccc1-c1ccc(-c2ccc3c(c2)c(C)c(CC(C)(C)C(=O)O)n3Cc2ccc(Cl)cc2)cc1F
2 | 6.80 |  |  | Cc1c(CC(C)(C)C(=O)O)n(Cc2ccc(Cl)cc2)c2ccc(-c3cccc(-c4ccccc4)c3)cc12
3 | 5.49 |  |  | Cc1c(CC(C)(C)C(=O)O)n(Cc2ccc(Cl)cc2)c2ccccc12
4 | 6.48 |  |  | Cc1c(CC(C)(C)C(=O)O)n(Cc2ccc(Cl)cc2)c2ccc(C(C)(C)C)cc12
5 | 5.14 |  |  | COC(=O)C(C)(C)Cc1c(SC(C)(C)C)c2cc(C(C)C)ccc2n1Cc1ccc(Cl)cc1
6 | < 5.00 |  |  | CC(C)c1ccc2[nH]c(CC(C)(C)C(=O)O)c(SC(C)(C)C)c2c1
7 | 7.51 |  |  | Cc1ccc(-c2ccc(-c3ccc4c(c3)c(C)c(CC(C)(C)C(=O)O)n4Cc3ccc(Cl)cc3)cc2F)cc1
8 | 6.22 |  |  | Cc1c(CC(C)(C)C(=O)O)n(Cc2ccc(Cl)cc2)c2ccc(-c3ccccc3)cc12
9 | 7.48 |  |  | Cc1cccc(-c2ccc(-c3ccc4c(c3)c(C)c(CC(C)(C)C(=O)O)n4Cc3ccc(Cl)cc3)cc2F)c1
10 |  | 6.02 | < 6.00 | Cc1ccccc1-c1ccc(-c2ccc3c(c2)c(C)c(CC(C)(C)C(=O)O)n3Cc2ccc(Cl)cc2)cc1F
11 | 5.37 |  |  | Cc1c(CC(C)(C)C(=O)O)n(Cc2ccc(Cl)cc2)c2c(C(C)C)cccc12
12 |  | 5.85 | < 6.00 | Cc1c(CC(C)(C)C(=O)O)n(Cc2ccc(Cl)cc2)c2ccc(-c3ccc(-c4ccccc4)c(F)c3)cc12
13 | 6.54 |  |  | CC(C)c1ccc2c(c1)c(Cc1ccc(C(C)(C)C)cc1)c(CC(C)(C)C(=O)O)n2Cc1ccc(Cl)cc1
14 | 8.10 |  |  | Cc1c(CC(C)(C)C(=O)O)n(Cc2ccc(Cl)cc2)c2ccc(-c3ccc(-c4ccccc4F)c(F)c3)cc12
15 | 7.66 |  |  | Cc1c(CC(C)(C)C(=O)O)n(Cc2ccc(Cl)cc2)c2ccc(-c3ccc(-c4ccccc4)c(Cl)c3)cc12
16 | 7.92 |  |  | Cc1c(CC(C)(C)C(=O)O)n(Cc2ccc(Cl)cc2)c2ccc(-c3ccc(-c4cccnc4)c(F)c3)cc12
17 | 5.96 |  |  | Cc1c(CC(C)(C)C(=O)O)n(Cc2ccc(Cl)cc2)c2ccc(C(C)C)cc12
18 | 6.19 |  |  | CC(C)c1ccc2c(c1)c(Oc1ccccc1)c(CC(C)(C)C(=O)O)n2Cc1ccc(Cl)cc1
19 | < 5.00 |  |  | CC(C)c1ccc2c(c1)c(SC(C)(C)C)c(CC(C)(C)C(=O)ON)n2Cc1ccc(Cl)cc1
20 | 5.59 |  |  | Cc1c(CC(C)(C)C(=O)O)n(Cc2ccc(Cl)cc2)c2ccc(F)cc12
21 | 7.49 |  |  | Cc1c(CC(C)(C)C(=O)O)n(Cc2ccc(Cl)cc2)c2ccc(-c3ccc(-c4cnccn4)c(F)c3)cc12
22 | 5.19 |  |  | CC(C)c1ccc2c(c1)c(-c1ccccc1)c(CC(C)(C)C(=O)O)n2Cc1ccc(Cl)cc1
23 | < 5.00 |  |  | CC(C)c1ccc2c(c1)c(SC(C)(C)C)c(CC(C)(C)C(=O)O)n2C
24 | 8.22 |  |  | CC(=O)c1ccccc1-c1ccc(-c2ccc3c(c2)c(C)c(CC(C)(C)C(=O)O)n3Cc2ccc(Cl)cc2)cc1F

Row | SMILES | pIC50 (Prostaglandin E synthase) | pIC50 (Thromboxane-A synthase) | pIC50 [1]
25 | CC(C)c1ccc2c(c1)c(C(=O)CSC(C)(C)C)c(CC(C)(C)C(=O)O)n2Cc1ccc(Cl)cc1 | 6.59 |  | 
26 | CC(C)c1ccc2c(c1)c(C(=O)CC(C)(C)C)c(CC(C)(C)C(=O)O)n2Cc1ccc(Cl)cc1 | 6.60 |  | 

From ChEMBL document CHEMBL1140249, “Inhibitors of the inducible microsomal prostaglandin E2 synthase (mPGES-1) derived from MK-886” (Bioorg Med Chem Lett, 2005)
